Four compounds from ChEMBL document CHEMBL1152253, “Inhibition of the CRM1-mediated nucleocytoplasmic transport by N-azolylacrylates: structure-activity relationship and mechanism of action” (Bioorg Med Chem, 2008) can be followed below.

≈ marks a conversion by molar mass, not a printed value. Calls of active or inactive are those of the source. The rule behind the calls is not given here.

A word on the EC50: it is the concentration giving half of the maximal effect.

The target in data set [1] is Exportin-1 (Homo sapiens) (UniProt O14980). As to the kind of experiment: Inhibition of CRM1-mediated nucleocytoplasmic transport of RevM5 mutant in HEK293 cells assessed as RevM5-GFP nuclear localization at 2 ug/ml after 2 hrs by fluorescence microscopy. Type of data set: cell-based. The method, boiled down: (§1)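 HEK 293T cells in 96-well trays were transfected with pRevM5-GFP by calcium phosphate, and compound was added one day later. RevM5-GFP distribution was scored by fluorescence microscopy 2 h after addition. Mainly nuclear localization was scored positive; cytoplasmic localization was scored negative.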

Data set [2] concerns HeLa. As to the kind of experiment: Inhibition of Rev-BFP/CRM1Cys528Ser-EYFP mutant interaction in human HeLa cells assessed as Rev-BFP/CRM1Cys528Ser-EYFP nuclear colocalization after 2 hrs by fluorescence microscopy. Format: cell-based. The method, boiled down: (§2)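 HeLa cells were co-transfected with Rev-BFP and the EYFP-CRM1 Cys528 mutant. One day after transfection they were washed with PBS and treated with compound in complete DMEM. Co-localization was followed by live-cell confocal microscopy at 30, 120 and 180 min and 24 h.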

Data set [3] concerns the target Exportin-1 (Homo sapiens) (UniProt O14980). As to the kind of experiment: Inhibition of CRM1-mediated nucleocytoplasmic transport of RevM5 mutant in HEK293 cells assessed as RevM5-GFP nuclear localization at 0.4 ug/ml after 2 hrs by fluorescence microscopy. Format: cell-based. The method, boiled down: as §1
In data set [4] the test system is Human immunodeficiency virus 1. As to the kind of experiment: Antiviral activity against HIV1 NL4-3 infected in HEK293T cells assessed as inhibition of virion-associated p24 antigen production after 24 hrs by ELISA. Conditions: for EC50: Human immunodeficiency virus 1, NL4-3, HEK-293T. Type of data set: functional, organism-based. The method, boiled down:
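HEK 293T cells in DMEM with 10% heat-inactivated FCS were transfected with the HIV-1 molecular clone NL4-3 by calcium phosphate. Compounds were added at a range of concentrations. Virus-associated p24 antigen in the supernatant was measured by ELISA 24 h after compound addition.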
On the technique in general: ELISA stands for enzyme-linked immunosorbent assay.

Data set [5] concerns the target Exportin-1 (Homo sapiens) (UniProt O14980). As to the kind of experiment: Inhibition of CRM1-mediated nucleocytoplasmic transport of HIV1 RevM5 mutant in human HeLa cells assessed as HIV1 RevM5-GFP nuclear localization at 10 ug/ml after 2 hrs by fluorescence microscopy. Format: cell-based. The method, boiled down:
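HeLa cells, grown in DMEM with 10% heat-inactivated FCS, 2 mM L-glutamine, 0.1% bicarbonate and gentamicin, were plated on glass-bottom dishes and transfected to express RevM5-GFP. RevM5-GFP is a Rev mutant that stays cytoplasmic but can still enter the nucleus. Compound was added, and after 2 h cellular RevM5-GFP distribution, nuclear versus cytoplasmic, was read by fluorescence microscopy with DIC images.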

The target is the same in data set [6]. The experiment in a line: Inhibition of CRM1-mediated nucleocytoplasmic transport of RevM5 mutant in HEK293 cells assessed as RevM5-GFP nuclear localization at 10 ug/ml after 2 hrs by fluorescence microscopy. Format: cell-based. The method, boiled down: as §1
Data set [7] shares this target. The experiment in a line: Inhibition of CRM1-mediated nucleocytoplasmic transport of RevM5 mutant in HEK293 cells assessed as RevM5-GFP nuclear localization at 0.08 ug/ml after 2 hrs by fluorescence microscopy. Format: cell-based. In outline: as §1
The nature of data set [8]: Cytotoxicity against HIV1 3B infected human OM10.1 cells at 20 ug/mL after 48 hrs by MTT assay. Type of data set: cell-based. The method, boiled down:
(§3)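 Cytotoxicity was read by MTT viability staining on the same TNF-α-stimulated (1 ng/ml), twice-washed HIV-1(IIIB) chronically infected OM10.1 cultures (120,000 cells/well). Compound was present throughout the 48 h incubation at 37 °C.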
For orientation: Formazan colour is commonly taken as a measure of viable cells.

The subject of data set [9] is HeLa. The experiment in a line: Inhibition of Rev-BFP/CRM1-EYFP interaction in human HeLa cells assessed as Rev-BFP/CRM1-EYFP nuclear colocalization at 10 ug/mL after 120 mins by fluorescence microscopy. Format: cell-based. The method, boiled down:
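HeLa cells on glass-bottom dishes, about 50% confluent, were co-transfected with Rev-BFP and CRM1-EYFP. One day later cells were washed with PBS and treated with compound in complete DMEM. Nucleolar co-localization of CRM1-EYFP with Rev was examined by live confocal microscopy at 30, 120 and 180 min and 24 h.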

In data set [10] the test system is Human immunodeficiency virus 1. As to the kind of experiment: Antiviral activity against HIV1 3B infected in human OM10.1 cells assessed as inhibition of TNF-alpha-induced viral p24 production at 5 ug/mL after 48 hrs by ELISA. Format: functional. Also noted: scale not given: the % may be the effect or the level left. In outline: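 OM10.1 cells chronically infected with HIV-1(IIIB), grown in RPMI 1640 with 10% FCS, were washed twice to remove cell-free virus and seeded at 120,000 cells/well with compound. Cultures were stimulated with 1 ng/ml TNF-α and incubated 48 h at 37 °C. Supernatant p24 was measured by ELISA.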

The nature of data set [11]: Cytotoxicity against HIV1 3B infected human OM10.1 cells at 10 ug/mL after 48 hrs by MTT assay. Format: cell-based. In outline: as §3
The test system of data set [12] is HeLa. The experiment in a line: Inhibition of Rev-BFP/CRM1Cys528Ser-EYFP mutant interaction in human HeLa cells assessed as Rev-BFP/CRM1Cys528Ser-EYFP nuclear colocalization at 10 ug/mL after 2 hrs by fluorescence microscopy. Type of data set: cell-based. In outline:
as §2

In data set [13] the test system is HeLa. The experiment in a line: Inhibition of Rev-BFP/CRM1Cys528Ser-EYFP mutant interaction in human HeLa cells assessed as Rev-BFP/CRM1Cys528Ser-EYFP nuclear colocalization at 25 nM after 2 hrs by fluorescence microscopy. Type of data set: cell-based. In outline:
(§4)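 HeLa cells were co-transfected with Rev-BFP and CRM1-EYFP constructs (wild type or Cys528 mutant). One day later cells were PBS-washed and treated with compound in complete DMEM. Live cells were imaged by confocal microscopy at 30, 120 and 180 min and at 24 h. BFP was excited by a multiphoton laser at 760 nm, with emission collected at 390–480 nm. Read-out was Rev-dependent nucleolar co-localization of CRM1-EYFP.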

Data set [14] relates to HeLa. The experiment in a line: Inhibition of Rev-BFP/CRM1-EYFP interaction in human HeLa cells assessed as Rev-BFP/CRM1-EYFP nuclear colocalization by fluorescence microscopy. Format: cell-based. The method, boiled down:
as §4

Sequence of Exportin-1 (Homo sapiens) (O14980 whole entry): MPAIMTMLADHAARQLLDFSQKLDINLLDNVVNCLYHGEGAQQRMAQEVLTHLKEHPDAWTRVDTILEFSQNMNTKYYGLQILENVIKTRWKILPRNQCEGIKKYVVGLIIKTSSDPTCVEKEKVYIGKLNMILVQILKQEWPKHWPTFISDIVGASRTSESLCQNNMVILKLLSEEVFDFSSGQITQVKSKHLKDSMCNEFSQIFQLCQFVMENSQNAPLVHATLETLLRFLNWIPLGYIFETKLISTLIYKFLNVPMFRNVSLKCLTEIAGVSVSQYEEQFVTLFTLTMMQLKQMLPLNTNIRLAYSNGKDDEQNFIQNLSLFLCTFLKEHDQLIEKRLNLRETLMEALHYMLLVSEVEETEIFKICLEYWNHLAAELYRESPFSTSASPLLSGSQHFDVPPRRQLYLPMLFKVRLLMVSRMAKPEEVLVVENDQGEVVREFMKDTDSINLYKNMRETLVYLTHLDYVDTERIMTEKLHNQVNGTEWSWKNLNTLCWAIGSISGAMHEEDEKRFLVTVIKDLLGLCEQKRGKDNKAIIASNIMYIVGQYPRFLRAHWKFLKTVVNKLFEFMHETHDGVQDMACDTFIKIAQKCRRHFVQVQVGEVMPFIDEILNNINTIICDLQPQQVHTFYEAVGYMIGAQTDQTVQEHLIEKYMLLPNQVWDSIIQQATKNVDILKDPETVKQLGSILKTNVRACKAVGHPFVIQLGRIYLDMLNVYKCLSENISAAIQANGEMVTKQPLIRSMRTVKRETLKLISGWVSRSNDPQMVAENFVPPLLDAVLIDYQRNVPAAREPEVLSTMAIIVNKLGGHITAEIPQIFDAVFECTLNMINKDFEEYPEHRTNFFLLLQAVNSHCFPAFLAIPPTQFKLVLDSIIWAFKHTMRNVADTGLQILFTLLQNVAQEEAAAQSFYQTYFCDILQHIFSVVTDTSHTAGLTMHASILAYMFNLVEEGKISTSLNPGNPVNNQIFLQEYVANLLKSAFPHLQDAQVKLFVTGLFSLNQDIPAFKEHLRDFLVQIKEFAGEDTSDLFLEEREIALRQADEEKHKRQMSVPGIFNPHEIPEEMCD

Consider `Clc1cccc(-c2nnn[nH]2)c1`, for which the outcome in data set [1], in data set [2], in data set [3], in [4] (HEK-293T), in data set [5] and in data set [6] was inactive. Further, the outcome in data set [7] was inactive.
Consider `CCOC(=O)/C=C\n1nnc(-c2cccc(Cl)c2)n1`, for which the result in [1], in data set [5], in data set [9] and in data set [6] was Active. The results for the Activity entry in [8], in data set [10] and in data set [11] were “Toxic”, 94% and “Toxic”, respectively. Moreover, the EC50 in [4] came out at 0.2 mg/L (≈ 0.718 µM). The result in data set [7] and in data set [12] was inactive.
Turning to `CCOC(=O)/C=C/n1nnc(-c2cccc(Cl)c2)n1`, the results for the Activity entry in data set [8], in [10] and in [11] were “Toxic”, 94% and “Toxic”, respectively. Besides, the outcome in [3] and in [7] was inactive. Also, the EC50 in [4] is 0.6 mg/L (≈ 2.15 µM). Besides, in [6], the outcome was Active.
On to `CCC(=C/[C@H](C)C/C=C/C(C)=C/[C@@H](C)C(=O)[C@@H](C)[C@H](O)[C@@H](C)C/C(C)=C/C(=O)O)/C=C/[C@@H]1OC(=O)C=C[C@@H]1C`, for which the result in data set [13] and in data set [14] was inactive.
